In PMC9119696 (Nature chemical biology, 2021):

Tests used:
PATU-8988T WT Pin1 cells = test: 3D Matrigel dome antiproliferative assay; format: cell-based; conditions: 1 μM, 9-day treatment
Procedure, shortened: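 1,000 cells per Matrigel dome, one dome per well, left 15 min at 37 °C to solidify. Medium with test compound renewed every 3 days. After 9 days, 3D CellTiter-Glo was added and the plate shaken 1 h at room temperature before reading luminescence. n = 9 biological replicates per condition.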

PATU-8988T cells = test: Cell cycle analysis; format: cell-based; conditions: 2.5 μM, 4 days
Procedure, shortened: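 PATU-8988T cells treated 4 days with DMSO (0.1%), test compound or a non-covalent analogue (each 2.5 µM), with medium replaced on day 3; run in triplicate or more. Pulsed with 10 µM BrdU for 1 h, then fixed in 70% ethanol and denatured in 2 M HCl/0.5% Triton X-100 (30 min, RT). Neutralised with 0.1 M Na2B4O7 pH 8.5 and stained overnight at 4 °C with anti-BrdU-FITC. Counterstained with propidium iodide plus RNase A (each 50 µg ml-1) and analysed by FACS.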

Pin1 = test: Live cell competition pulldown; format: cell-based; conditions: PATU-8988T or HCT116 cells, 5 h
Procedure, shortened: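 2.5 million cells per 10-cm plate, dosed next day with DMSO or test compound (5 h, or as indicated). Cells washed in cold PBS, scraped and lysed in HEPES pH 7.4/NP-40 buffer with TCEP. Lysate (500 µg) incubated with desthiobiotin probe (1 µM, 1 h, 4 °C), then streptavidin agarose (1.5 h, 4 °C). Pin1 pulldown detected by immunoblot.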

GST-Pin1 = GST-Pin1 (Homo sapiens, UniProt Q13526); test: Competitive fluorescence polarization; format: binding; conditions: 14 h incubation with recombinant full-length Pin1
Procedure, shortened: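 GST-Pin1 (250 nM) preincubated 14 h at 4 °C with compound and 5 nM N-terminal fluorescein-labelled peptide probe (Bth-D-pThr-Pip-Nal). Buffer: 10 mM HEPES, 10 mM NaCl, 1% glycerol pH 7.4, 10 µg ml-1 BSA, 0.01% Tween-20, 1 mM DTT. Ki calculated from probe concentration, 85% probe bound and Pin1 concentration. Kinact from dose- and time-dependent runs. n = 3 samples ± s.e.m.; 2 experiments.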

GST-Pin1, sequence (Q13526 whole entry): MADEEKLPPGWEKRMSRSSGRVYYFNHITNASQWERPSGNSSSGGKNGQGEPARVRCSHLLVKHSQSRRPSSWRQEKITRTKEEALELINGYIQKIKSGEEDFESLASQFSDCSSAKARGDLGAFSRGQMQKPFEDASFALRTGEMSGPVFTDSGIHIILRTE

## CC(=O)N(CC(C)(C)C)C1CCS(=O)(=O)C1 (stereo not shown) [Sulfopin-AcA]
PATU-8988T WT Pin1 cells
  antiproliferative activity in 3D Matrigel domes: showed no effect in any of the tested systems
PATU-8988T cells
  cells in S phase: did not show this effect
Pin1
  competition of Pin1 pulldown by DTB probe: unable to outcompete Pin1 pulldown
GST-Pin1
  competition in FP assay: inactive
